Measured values taken from ChEMBL document CHEMBL3421570, “Combinatorial Libraries As a Tool for the Discovery of Novel, Broad-Spectrum Antibacterial Agents Targeting the ESKAPE Pathogens” (J Med Chem, 2015).
The source made the active and inactive calls.

How the values were obtained:
Format in all cases: functional, organism-based
[1] = test system: Enterococcus faecium; test: Antimicrobial activity against Enterococcus faecium assessed as inhibition of microbial growth at 45 uM after 24 hrs
How it was run: (§1)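 Broth microdilution single-concentration read: overnight cultures diluted 1:1000, compound in DMF (≤2.0%) added, 37°C for 24 h, growth inhibition scored visually by lack of turbidity; triplicate. Gram-positives grown in TSB, Gram-negatives in LB.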

[2] = test system: Staphylococcus aureus; test: Antimicrobial activity against Staphylococcus aureus assessed as inhibition of microbial growth at 45 uM after 24 hrs; how it was run: as §1
[3] = test system: Klebsiella pneumoniae; test: Antimicrobial activity against Klebsiella pneumoniae assessed as inhibition of microbial growth at 45 uM after 24 hrs; how it was run: as §1
[4] = test system: Acinetobacter baumannii; test: Antimicrobial activity against Acinetobacter baumannii assessed as inhibition of microbial growth at 45 uM after 24 hrs; how it was run: as §1
[5] = test system: Pseudomonas aeruginosa; test: Antimicrobial activity against Pseudomonas aeruginosa assessed as inhibition of microbial growth at 45 uM after 24 hrs; how it was run: as §1
[6] = test system: Enterobacter cloacae; test: Antimicrobial activity against Enterobacter cloacae assessed as inhibition of microbial growth at 45 uM after 24 hrs; how it was run: as §1

Measured: growth inhibition (GI)

CCCC[C@H]1CN(CCCC[C@H]2CNC(=N)N2CCC23CC4CC(CC(C4)C2)C3)C(=N)N1CCCCC1CCCCC1
active: all assays above

N=C1NC[C@H](CCCCN2C[C@H](CC3CCCCC3)N(CCCCC3CCCCC3)C2=N)N1CCCCC1CCCCC1
active: all assays above

CCCCCCCN1C(=N)N(CCCC[C@H]2CNC(=N)N2CCc2cccc(C(F)(F)F)c2)C[C@H]1Cc1cccc2ccccc12
active: all assays above

CCCC[C@H]1CN(CCCC[C@H]2CNC(=N)N2CCCCC2CCCCC2)C(=N)N1CCc1ccc(-c2ccccc2)cc1
active: all assays above
